The results in this text go back to ChEMBL document CHEMBL1153160, “Towards development of selective and reversible pyrazoline based MAO-inhibitors: Synthesis, biological evaluation and docking studies” (Bioorg Med Chem Lett, 2010).

What all share (format): tissue-based
For experiment [1], the target named is T1, Amine oxidase [flavin-containing] B (Rattus norvegicus, UniProt P19643).
T1 sequence (P19643 whole entry): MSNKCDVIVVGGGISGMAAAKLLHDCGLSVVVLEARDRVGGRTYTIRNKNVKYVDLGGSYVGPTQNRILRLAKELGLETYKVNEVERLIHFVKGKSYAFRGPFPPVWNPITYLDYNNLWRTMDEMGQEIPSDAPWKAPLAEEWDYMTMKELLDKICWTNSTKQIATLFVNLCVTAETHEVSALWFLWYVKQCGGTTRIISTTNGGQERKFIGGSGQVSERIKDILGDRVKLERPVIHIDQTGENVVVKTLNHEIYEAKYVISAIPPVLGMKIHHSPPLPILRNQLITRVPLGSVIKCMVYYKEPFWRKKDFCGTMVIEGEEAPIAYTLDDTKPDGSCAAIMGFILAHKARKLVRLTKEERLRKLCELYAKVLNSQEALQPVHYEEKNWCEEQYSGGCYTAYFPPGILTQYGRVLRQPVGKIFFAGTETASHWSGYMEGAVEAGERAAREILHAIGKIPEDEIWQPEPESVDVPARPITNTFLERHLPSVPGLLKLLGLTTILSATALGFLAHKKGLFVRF
The experiment in a line: Inhibition of MAO-B in rat liver homogenate by spectrophotometry-based Holt method.

Experiment [2] has as its target T2, Amine oxidase [flavin-containing] A (Rattus norvegicus, UniProt P21396).
T2 sequence (P21396 whole entry): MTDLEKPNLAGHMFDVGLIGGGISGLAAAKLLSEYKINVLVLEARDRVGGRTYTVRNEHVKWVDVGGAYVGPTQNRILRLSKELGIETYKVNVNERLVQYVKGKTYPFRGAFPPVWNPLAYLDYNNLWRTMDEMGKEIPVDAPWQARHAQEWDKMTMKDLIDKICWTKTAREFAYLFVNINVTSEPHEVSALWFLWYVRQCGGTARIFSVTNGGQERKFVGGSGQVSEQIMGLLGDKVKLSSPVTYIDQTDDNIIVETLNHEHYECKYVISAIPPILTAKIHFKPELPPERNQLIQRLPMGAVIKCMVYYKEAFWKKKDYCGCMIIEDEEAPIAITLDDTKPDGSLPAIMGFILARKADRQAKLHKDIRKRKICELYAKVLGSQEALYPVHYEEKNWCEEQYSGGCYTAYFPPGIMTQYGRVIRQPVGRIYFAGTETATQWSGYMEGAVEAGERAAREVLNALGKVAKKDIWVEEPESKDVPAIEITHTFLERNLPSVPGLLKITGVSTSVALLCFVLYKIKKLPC
Nature of the experiment: Inhibition of MAO-A in rat liver homogenate by spectrophotometry-based Holt method.

The species entered for experiment [3] is Rattus norvegicus. The experiment in a line: Selectivity ratio of Ki for MAO-A in rat liver homogenate to Ki for MAO-B in rat liver homogenate. In a few lines:
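Rat liver MAO; isoform isolated by blocking the other with pargyline or clorgyline. p-Tyramine substrate (2.5 mM for MAO-B). Inhibitor (DMSO) pre-incubated with homogenate 60 min, 37 °C. Holt coupled assay (vanillinic acid, 4-aminoantipyrine, peroxidase; potassium phosphate pH 7.6) read at 498 nm, 37 °C, 60 min. Ki from kinetics, mean of three experiments; index = Ki(MAO-A)/Ki(MAO-B).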

The term Ki denotes the equilibrium dissociation constant of an inhibitor or competing ligand from its target. High values mean a looser hold on the target, low ones a stronger hold on the target. With `Cc1ccc(S(=O)(=O)N2N=C(c3ccccc3O)CC2c2ccccc2O)cc1` (stereo not given), the inhibition constant (Ki) in experiment [1] was 620 µM; in experiment [2], 0.36 µM.

For `O=S(=O)(c1ccccc1)N1N=C(c2ccccc2O)CC1c1ccccc1O` (stereo not given), the Ki in experiment [1] came to 1550 µM; in experiment [2], 0.91 µM.

With `O=C(c1ccccc1)N1N=C(c2ccccc2O)CC1c1ccccc1O` (stereo not given), the affinity in experiment [2] corresponds to a Ki of 0.8 µM.

Consider `O=C(c1ccccc1)N1N=C(c2ccccc2O)CC1c1ccc(O)cc1` (stereo not given), for which the inhibition constant (Ki) is 20300 µM in experiment [1] and 5.77 µM in experiment [2].

Turning to `Oc1ccc(C2CC(c3ccccc3O)=NN2)cc1` (stereo not given), the Ki in experiment [1] is 0.6 µM; in experiment [2], 3.9 µM. Also, the Ratio Ki in experiment [3] amounted to 6.49.

As for `N=C(NO)N1N=C(c2ccccc2O)CC1c1ccccc1O` (stereo not given), the values for the inhibition constant Ki in experiment [1] and in experiment [2] were 96.8 µM and 15.7 µM, respectively.

In the case of `O=S(=O)(c1ccccc1)N1N=C(c2ccccc2O)CC1c1ccc(O)cc1` (stereo not given), the values for the Ki in experiment [1] and in experiment [2] were 700 µM and 0.68 µM, respectively.

As to `Oc1ccccc1C1=NNC(c2ccccc2O)C1` (stereo not given), the values for the Ki in experiment [1] and in experiment [2] were 0.78 µM and 3.7 µM, respectively. Besides, in experiment [3], the Ratio Ki was 4.74.

Take `N=C(NO)N1N=C(c2ccccc2O)CC1c1ccc(O)cc1` (stereo not given): the figures for the Ki in experiment [1] and in experiment [2] were 210 µM and 10.6 µM, respectively.

In experiment [2], `Cc1ccc(S(=O)(=O)N2N=C(c3ccccc3O)CC2c2ccc(O)cc2)cc1` (stereo not given) yielded an inhibitory constant (Ki) of 0.6 µM.
